Results published in ChEMBL document CHEMBL5034008, “Diversity-Oriented A3-Macrocyclization for Studying Influences of Ring-Size and Shape of Cyclic Peptides: CD36 Receptor Modulators” (J Med Chem, 2021).
pIC50: −log10 of the molar value. Non-standard residues stand in square brackets, D forms with d. Residues, ends and D or L forms follow the SMILES beside them. ξ: configuration not given here. *: point of attachment. X1 = CCCCCCCCCCCCCCCC(=O)OCC(C*)OC(=O)CCCCCCCCCCCCCCC; ξC = NC(CS)C(=O)O

Key:
[1] = molecular target: Platelet glycoprotein 4 (Mus musculus) (UniProt Q08857); assay: Modulation of CD36 receptor in mouse RAW 264.7 cells assessed as inhibition of R-FSL-1-induced CCl-2 production at competitive receptor binding assay IC50 concentration pretreated for 30 mins followed by R-FSL-1 stimulation measured after 19 hrs by ELISA relative to R-FSL-1; format: cell-based; set-up: scale not given: the % may be the effect or the level left
Chain of Platelet glycoprotein 4 (Mus musculus) (Q08857 whole entry): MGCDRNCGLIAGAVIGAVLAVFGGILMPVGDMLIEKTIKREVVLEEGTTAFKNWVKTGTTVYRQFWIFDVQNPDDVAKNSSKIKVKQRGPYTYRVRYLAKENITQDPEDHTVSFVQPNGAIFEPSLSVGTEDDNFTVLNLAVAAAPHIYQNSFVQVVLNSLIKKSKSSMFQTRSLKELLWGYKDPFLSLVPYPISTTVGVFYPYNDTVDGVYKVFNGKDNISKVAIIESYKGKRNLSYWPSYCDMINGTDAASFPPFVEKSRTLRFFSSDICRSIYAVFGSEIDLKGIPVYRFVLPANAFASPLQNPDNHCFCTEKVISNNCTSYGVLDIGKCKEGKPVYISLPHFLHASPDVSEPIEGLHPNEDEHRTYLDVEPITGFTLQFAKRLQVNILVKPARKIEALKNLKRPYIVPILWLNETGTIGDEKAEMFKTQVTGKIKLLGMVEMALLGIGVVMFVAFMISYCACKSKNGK

[2] = molecular target: Platelet glycoprotein 4 (Mus musculus) (UniProt Q08857); assay: Modulation of CD36 receptor in mouse BMA3.1A7 cells assessed as inhibition of R-FSL-1-induced IL-1beta production […] measured after 4 hrs by ELISA; format: cell-based; conditions: filed as modulator, time 4.5 hrs
[3] = molecular target: Platelet glycoprotein 4 (Mus musculus) (UniProt Q08857); assay: Modulation of CD36 receptor in mouse BMA3.1A7 cells assessed as inhibition of R-FSL-1-induced IL-1beta production at competitive receptor binding assay IC50 concentration pretreated for 30 mins followed by R-FSL-1 stimulation measured after 4 hrs by ELISA relative to R-FSL-1; format: cell-based; set-up: scale not given: the % may be the effect or the level left; conditions: time 4.5 hrs
[4] = molecular target: Platelet glycoprotein 4 (Mus musculus) (UniProt Q08857); assay: Modulation of CD36 receptor in mouse RAW 264.7 cells assessed as inhibition of R-FSL-1-induced CCL-2 production pretreated for 30 mins followed by R-FSL-1 stimulation measured after 4 hrs by ELISA; format: cell-based; conditions: RAW264.7, filed as modulator, time 4.5 hrs
Method in brief: (§1)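 RAW 264.7 cells seeded at 1.5 × 10^5 per well and weaned overnight in DMEM with 1% pen/strep. Medium then changed to DMEM with 0.2% BSA. Cells pretreated 30 min with peptide at 10^-7 M, with linear [azaTyr4]-GHRP-6 as reference. Stimulated with R-FSL-1 at 300 ng/mL for 4 h at 37 °C. TNF-α or CCL-2 in supernatant measured by ELISA. Inhibition % = (FSL-1 − treated)/(FSL-1 − basal) × 100.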

[5] = molecular target: Platelet glycoprotein 4 (Rattus norvegicus, UniProt Q07969); assay: Displacement of [125I]-Tyr-Bpa-Ala-hexarelin from rat CD36 receptor in heart tissue membrane incubated for 60 mins by competitive receptor binding assay; format: cell membranes
Chain of Platelet glycoprotein 4 (Q07969 whole entry): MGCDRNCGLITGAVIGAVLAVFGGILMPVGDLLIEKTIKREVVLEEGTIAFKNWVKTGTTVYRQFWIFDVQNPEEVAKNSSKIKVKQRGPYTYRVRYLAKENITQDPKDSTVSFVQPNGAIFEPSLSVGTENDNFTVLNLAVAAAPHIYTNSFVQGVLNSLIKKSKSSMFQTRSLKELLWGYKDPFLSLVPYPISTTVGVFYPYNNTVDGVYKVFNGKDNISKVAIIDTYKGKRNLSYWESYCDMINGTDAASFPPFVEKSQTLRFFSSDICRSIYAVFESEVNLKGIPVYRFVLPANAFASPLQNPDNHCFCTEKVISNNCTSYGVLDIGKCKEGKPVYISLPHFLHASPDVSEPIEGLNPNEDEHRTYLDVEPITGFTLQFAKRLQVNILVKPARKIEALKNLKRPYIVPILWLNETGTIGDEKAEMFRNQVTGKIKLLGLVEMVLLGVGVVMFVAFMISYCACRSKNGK
Method in brief: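 Rat heart membranes (50 μg) incubated in the dark with 250,000 cpm [125I]-Tyr-Bpa-Ala-hexarelin in 50 mM Tris-HCl pH 7.4, 2 mM EGTA, 0.05% bacitracin, with competitor at 0.1–10 μM; hexarelin as reference. Nonspecific binding defined with 50 μM peptide. 60 min at 22 °C, then UV photolysis at 365 nm for 15 min at 4 °C. Pellets resolved on 7.5% SDS-PAGE.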

[6] = molecular target: Platelet glycoprotein 4 (Mus musculus) (UniProt Q08857); assay: Modulation of CD36 receptor in mouse RAW 264.7 cells assessed as inhibition of R-FSL-1-induced NO production at competitive receptor binding assay IC50 concentration pretreated for 30 mins followed by R-FSL-1 stimulation measured after 19 hrs by fluorescence plate reader assay relative to R-FSL-1; format: cell-based; set-up: scale not given: the % may be the effect or the level left
[7] = molecular target: Platelet glycoprotein 4 (Mus musculus) (UniProt Q08857); assay: Modulation of CD36 receptor in mouse RAW 264.7 cells assessed as inhibition of R-FSL-1-induced TNFalpha production at competitive receptor binding assay IC50 concentration pretreated for 30 mins followed by R-FSL-1 stimulation measured after 19 hrs by ELISA relative to R-FSL-1; format: cell-based; set-up: scale not given: the % may be the effect or the level left; conditions: RAW264.7, time 19.5 hrs
[8] = molecular target: Platelet glycoprotein 4 (Mus musculus) (UniProt Q08857); assay: Modulation of CD36 receptor in mouse RAW 264.7 cells assessed as inhibition of R-FSL-1-induced TNFalpha production pretreated for 30 mins followed by R-FSL-1 stimulation measured after 4 hrs by ELISA; format: cell-based; conditions: RAW264.7, filed as modulator, time 4.5 hrs; method in brief: as §1
[9] = molecular target: Platelet glycoprotein 4 (Mus musculus) (UniProt Q08857); assay: Modulation of CD36 receptor in mouse RAW 264.7 cells assessed as inhibition of R-FSL-1-induced NO production pretreated for 30 mins followed by R-FSL-1 stimulation measured after 1140 min by fluorescence plate reader assay; format: cell-based; conditions: RAW264.7, filed as modulator, time 1170.0 min
Method in brief: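 RAW 264.7 cells seeded at 1.5 × 10^5 per well in DMEM with pen/strep. After 2 h, medium changed to DMEM with 0.2% BSA containing peptide. Cells stimulated with R-FSL-1 at 300 ng/mL for 19 h. Nitrite in 25 μL supernatant reacted with 0.5 μg 2,3-diaminonaphthalene in 50 mM phosphate pH 7.5, 15 min at room temperature in the dark, stopped with NaOH. Fluorescence read.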

SMILES | Activity ([1]; RAW264.7, time 19.5 hrs) [%] | Activity [2] [pmol] | Activity [3] [%] | Activity [4] [pmol] | pIC50 [5] | Activity ([6]; RAW264.7, time 1170.0 min) [%] | Activity [7] [%] | Activity [8] [pmol] | Activity [9] [µM] | Activity ([1]; RAW264.7, filed as modulator, time 19.5 hrs) [%] | Activity ([3]; filed as modulator) [%] | Activity ([6]; RAW264.7, filed as modulator, time 1170.0 min) [%]
C=CCN1CC#CCN(NC(=O)[C@H](C)N)C(=O)N[C@@H](C)C(=O)N[C@@H](Cc2c[nH]c3ccccc23)C(=O)N[C@H](Cc2ccccc2)C(=O)N[C@H](C(N)=O)CCC1 | 8 | 381 | 9 | 1030 | 4.64 | 0 | 5 | 4760 | 2.81 | – | – | –
C=CCN1CC#CCN(NC(=O)[C@H](C)N)C(=O)N[C@H](Cc2c[nH]c3ccccc23)C(=O)N[C@@H](C)C(=O)N[C@@H](Cc2c[nH]c3ccccc23)C(=O)N[C@H](Cc2ccccc2)C(=O)N[C@H](C(N)=O)CCCC1 | – | 253 | – | 672 | 7.00 | 35 | 25 | 3940 | 2.11 | 50 | 46 | –
C=CCN1CC#CCN(NC(C)=O)C(=O)N[C@H](Cc2c[nH]c3ccccc23)C(=O)N[C@@H](C)C(=O)N[C@@H](Cc2c[nH]c3ccccc23)C(=O)N[C@H](Cc2ccccc2)C(=O)N[C@H](C(N)=O)CCCC1 | 36 | 351 | 18 | 785 | – | 18 | 10 | 4560 | 2.45 | – | – | –
C[C@H](N)C(=O)NN1C/C=C\CN(CC2CC2)CCCC[C@@H](C(N)=O)NC(=O)[C@@H](Cc2ccccc2)NC(=O)[C@H](Cc2c[nH]c3ccccc23)NC(=O)[C@H](C)NC(=O)[C@@H](Cc2c[nH]c3ccccc23)NC1=O | 23 | 312 | 9 | 903 | 5.04 | 12 | 3 | 4820 | 2.57 | – | – | –
C=CCN1CC#CCN(NC(=O)[C@H](C)N)S(=O)(=O)N[C@H](Cc2c[nH]c3ccccc23)C(=O)N[C@@H](C)C(=O)N[C@@H](Cc2c[nH]c3ccccc23)C(=O)N[C@H](Cc2ccccc2)C(=O)N[C@H](C(N)=O)CCCC1 | 15 | 378 | 6 | 969 | 4.99 | 4 | -4 | 5120 | 2.74 | – | – | –
CCCCCCCCCCCCCCCC(=O)OCC(CSCC(N)C(=O)NCC(=O)N[C@@H](CC(=O)O)C(=O)N1CCC[C@H]1C(=O)N[C@@H](CCCCN)C(=O)N[C@@H](Cc1cnc[nH]1)C(=O)N1CCC[C@H]1C(=O)N[C@@H](CCCCN)C(=O)N[C@@H](CO)C(=O)N[C@@H](Cc1ccccc1)C(=O)O)OC(=O)CCCCCCCCCCCCCCC (stereo not given in full) (H-[ξC](X1)GDPKHPKSF-OH) | – | 410 | – | 1100 | – | – | – | 4970 | 2.82 | – | – | –
CCCN1CCCC[C@@H](C(N)=O)NC(=O)[C@@H](Cc2ccccc2)NC(=O)[C@H](Cc2c[nH]c3ccccc23)NC(=O)[C@H](C)NC(=O)[C@@H](Cc2c[nH]c3ccccc23)NC(=O)N(NC(=O)[C@H](C)N)CCCC1 | 34 | 312 | 29 | 802 | 5.65 | 36 | 21 | 4110 | 2.08 | – | – | –
C=CCN1CC#CCN(NC(=O)[C@H](C)N)C(=O)N[C@@H](C)C(=O)N[C@@H](Cc2c[nH]c3ccccc23)C(=O)N[C@H](Cc2ccccc2)C(=O)N[C@H](C(N)=O)CCCC1 | 39 | 291 | 35 | 758 | – | – | 27 | 3840 | 2.3 | – | – | 25
